Results from ChEMBL document CHEMBL2384906, “Biological activity, design, synthesis and structure activity relationship of some novel derivatives of curcumin containing sulfonamides” (Eur J Med Chem, 2013).
Converted amounts (≈) assume the structure as drawn. The source made the active and inactive calls. The rule behind the calls is not given here.

Key:
Mus musculus = experiment: Antiinflammatory activity in mouse assessed as inhibition of carrageenan-induced increase in paw volume at 200 mg/kg administered 1 hr prior to carrageenan challenge measured after 3 hrs relative to control; format: functional
How it was run: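 Mice were fasted 2 h and placed in groups of five. Controls received saline i.p. Phenylbutazone was given at 100 mg/kg i.p., curcumin at 200 mg/kg i.p., and derivatives at 200 mg/kg. After 1 h, 0.1 mL of 1% carrageenan in saline was injected subplantar into the right hind paw. Paw volume was followed by plethysmometer for 3 h, and % inhibition was calculated as (Vc − Vt)/Vc × 100.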

HCT-116 = experiment: Cytotoxicity against human HCT116 cells after 24 hrs by MTT assay; format: functional, cell-based
How it was run: (§1)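 The MTT assay seeded 5 × 10⁴ cells per well and grew them 24 h in RPMI 1640 with compound at 2.5–200 µM. Medium without cells was the blank and adriamycin the positive control. MTT was added for 4 h at 37 °C, formazan was solubilised, and absorbance was read at 570 nm. IC50 is the concentration that cuts viability 50% against untreated cells.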

QG-56 = experiment: Cytotoxicity against human QG56 cells after 24 hrs by MTT assay; format: functional, cell-based; how it was run: as §1
HeLa = experiment: Cytotoxicity against human HeLa cells after 24 hrs by MTT assay; format: functional, cell-based; how it was run: as §1
HepG2 = experiment: Cytotoxicity against human HepG2 cells after 24 hrs by MTT assay; format: functional, cell-based; how it was run: as §1
Trichoderma viride [1] = experiment: Antifungal activity against Trichoderma viride MTCC 1107 after 48 hrs; format: functional; settings: MTCC 1107, 48 h
Trichoderma viride [2] = experiment: Antifungal activity against Trichoderma viride MTCC 1107 assessed as zone of inhibition at 20 uM after 48 hrs by disc diffusion method; format: functional; settings: MTCC 1107, 48 h, read-out: IZ
How it was run: (§2)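 Spores from 4-day potato dextrose agar cultures, suspended in sterile water at 1.5 × 10⁵ CFU/mL. 0.2 mL was spread on potato dextrose agar. 5 mm filter-paper discs soaked with test compound were laid on the lawn. Incubation was 48 h at 28 °C, then the inhibition zone was measured in mm. Fluconazole was the positive control and acetone the negative control.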

Trichoderma viride [3] = experiment: Antifungal activity against Trichoderma viride MTCC 1107 assessed as zone of inhibition at 40 uM after 48 hrs by disc diffusion method; format: functional; settings: MTCC 1107, 48 h, read-out: IZ; how it was run: as §2
Trichoderma viride [4] = experiment: Antifungal activity against Trichoderma viride MTCC 1107 assessed as zone of inhibition at 80 uM after 48 hrs by disc diffusion method; format: functional; settings: MTCC 1107, 48 h, read-out: IZ; how it was run: as §2
Curvularia lunata [5] = experiment: Antifungal activity against Curvularia lunata MTCC 581 after 48 hrs; format: functional; settings: MTCC 581, 48 h
Curvularia lunata [6] = experiment: Antifungal activity against Curvularia lunata MTCC 581 assessed as zone of inhibition at 20 uM after 48 hrs by disc diffusion method; format: functional; settings: MTCC 581, 48 h, read-out: IZ; how it was run: as §2
Curvularia lunata [7] = experiment: Antifungal activity against Curvularia lunata MTCC 581 assessed as zone of inhibition at 40 uM after 48 hrs by disc diffusion method; format: functional; settings: MTCC 581, 48 h, read-out: IZ; how it was run: as §2
Aspergillus flavus [8] = experiment: Antifungal activity against Aspergillus flavus MTCC 1021 after 48 hrs; format: functional
Curvularia lunata [9] = experiment: Antifungal activity against Curvularia lunata MTCC 581 assessed as zone of inhibition at 80 uM after 48 hrs by disc diffusion method; format: functional; settings: MTCC 581, 48 h, read-out: IZ; how it was run: as §2
Aspergillus flavus [10] = experiment: Antifungal activity against Aspergillus flavus MTCC 1021 assessed as zone of inhibition at 80 uM after 48 hrs by disc diffusion method; format: functional; how it was run: as §2
Aspergillus niger [11] = experiment: Antifungal activity against Aspergillus niger MTCC 1108 after 48 hrs; format: functional
Aspergillus niger [12] = experiment: Antifungal activity against Aspergillus niger MTCC 1108 assessed as zone of inhibition at 80 uM after 48 hrs by disc diffusion method; format: functional; how it was run: as §2
Escherichia coli [13] = experiment: Antimicrobial activity against Escherichia coli ATCC 35218 after 24 hrs by broth micro serial dilution method; format: functional; settings: ATCC 35218, 24 h
How it was run: (§3)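 This was broth microdilution in autoclaved Mueller-Hinton broth. 150 µL of compound per well was serially diluted […], and 50 µL of test organism was added. Plates were incubated 24 h at 37 °C and optical density was read.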

Escherichia coli [14] = experiment: Antimicrobial activity against Escherichia coli ATCC 35218 assessed as diameter of inhibition zone at 20 uM after 24 hrs by Kirby -Baur disc diffusion method; format: functional; settings: ATCC 35218, 24 h, read-out: DIZ
How it was run: (§4)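 Kirby-Bauer disc diffusion was used. Acetone stocks (160 µM) were serially doubled down to 80, 40 and 20 µM. 4 µL of each went onto 5 mm sterile paper discs, which were dried 30 min at 50 °C. Inoculum was 1.5 × 10⁸ CFU/mL diluted to 3 × 10² CFU/mL, and 50 µL was spread on Mueller-Hinton agar. After 24 h at 37 °C the inhibition-zone diameter was measured. Ciprofloxacin served as positive control.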

Escherichia coli [15] = experiment: Antimicrobial activity against Escherichia coli ATCC 35218 assessed as diameter of inhibition zone at 40 uM after 24 hrs by Kirby -Baur disc diffusion method; format: functional; settings: ATCC 35218, 24 h, read-out: DIZ; how it was run: as §4
Escherichia coli [16] = experiment: Antimicrobial activity against Escherichia coli ATCC 35218 assessed as diameter of inhibition zone at 80 uM after 24 hrs by Kirby -Baur disc diffusion method; format: functional; settings: ATCC 35218, 24 h, read-out: DIZ; how it was run: as §4
Pseudomonas aeruginosa [17] = experiment: Antimicrobial activity against Pseudomonas aeruginosa ATCC 15499 after 24 hrs by broth micro serial dilution method; format: functional; settings: ATCC 15499, 24 h; how it was run: as §3
Pseudomonas aeruginosa [18] = experiment: Antimicrobial activity against Pseudomonas aeruginosa ATCC 15499 assessed as diameter of inhibition zone at 80 uM after 24 hrs by Kirby -Baur disc diffusion method; format: functional; how it was run: as §4
Salmonella typhi [19] = experiment: Antimicrobial activity against Salmonella typhi ATCC 23564 after 24 hrs by broth micro serial dilution method; format: functional, Salmonella enterica subsp. enterica serovar Typhi; settings: Salmonella enterica, ATCC 23564, 24 h
Salmonella typhi [20] = experiment: Antimicrobial activity against Salmonella typhi ATCC 23564 assessed as diameter of inhibition zone at 20 uM after 24 hrs by Kirby -Baur disc diffusion method; format: functional; settings: Salmonella enterica subsp. enterica serovar Typhi
Salmonella typhi [21] = experiment: Antimicrobial activity against Salmonella typhi ATCC 23564 assessed as diameter of inhibition zone at 40 uM after 24 hrs by Kirby -Baur disc diffusion method; format: functional; settings: Salmonella enterica subsp. enterica serovar Typhi
Salmonella typhi [22] = experiment: Antimicrobial activity against Salmonella typhi ATCC 23564 assessed as diameter of inhibition zone at 80 uM after 24 hrs by Kirby -Baur disc diffusion method; format: functional, Salmonella enterica subsp. enterica serovar Typhi; settings: Salmonella enterica, ATCC 23564, 24 h; read-out: DIZ
Bacillus cereus [23] = experiment: Antimicrobial activity against Bacillus cereus MTCC 7350 after 24 hrs by broth micro serial dilution method; format: functional; settings: MTCC 7350, 24 h; how it was run: as §3
Bacillus cereus [24] = experiment: Antimicrobial activity against Bacillus cereus MTCC 7350 assessed as diameter of inhibition zone at 20 uM after 24 hrs by Kirby -Baur disc diffusion method; format: functional; how it was run: as §4
Bacillus cereus [25] = experiment: Antimicrobial activity against Bacillus cereus MTCC 7350 assessed as diameter of inhibition zone at 40 uM after 24 hrs by Kirby -Baur disc diffusion method; format: functional; how it was run: as §4
Bacillus cereus [26] = experiment: Antimicrobial activity against Bacillus cereus MTCC 7350 assessed as diameter of inhibition zone at 80 uM after 24 hrs by Kirby -Baur disc diffusion method; format: functional; settings: MTCC 7350, 24 h, read-out: DIZ; how it was run: as §4
Staphylococcus aureus [27] = experiment: Antimicrobial activity against Staphylococcus aureus ATCC 11632 after 24 hrs by broth micro serial dilution method; format: functional; settings: ATCC 11632, 24 h; how it was run: as §3
Staphylococcus aureus [28] = experiment: Antimicrobial activity against Staphylococcus aureus ATCC 11632 assessed as diameter of inhibition zone at 20 uM after 24 hrs by Kirby -Baur disc diffusion method; format: functional; how it was run: as §4
Staphylococcus aureus [29] = experiment: Antimicrobial activity against Staphylococcus aureus ATCC 11632 assessed as diameter of inhibition zone at 40 uM after 24 hrs by Kirby -Baur disc diffusion method; format: functional; settings: ATCC 11632, 24 h, read-out: DIZ; how it was run: as §4
Staphylococcus aureus [30] = experiment: Antimicrobial activity against Staphylococcus aureus ATCC 11632 assessed as diameter of inhibition zone at 80 uM after 24 hrs by Kirby -Baur disc diffusion method; format: functional; settings: ATCC 11632, 24 h, read-out: DIZ; how it was run: as §4

SMILES: COc1ccc(NS(=O)(=O)c2ccc(/N=N/c3c(/C=C/c4ccc(O)c(OC)c4)nn(-c4ccccc4)c3/C=C/c3ccc(O)c(OC)c3)cc2)nn1
- inhibition in vivo at 200 mg/kg (Mus musculus): 45.1%
- IC50 (HCT-116): Not Active
- IC50 (QG-56): 100 µM
- IC50 (HeLa): 50 µM
- IC50 (HepG2): > 100 µM
- MIC (Trichoderma viride [1]): 40 µM (≈ 29.3 µg/mL)
- zone of inhibition at 20 µM (Trichoderma viride [2]): 12 mm
- zone of inhibition at 40 µM (Trichoderma viride [3]): 16 mm
- zone of inhibition at 80 µM (Trichoderma viride [4]): 19 mm
- MIC (Curvularia lunata [5]): 20 µM (≈ 14.6 µg/mL)
- zone of inhibition at 20 µM (Curvularia lunata [6]): 12 mm
- zone of inhibition at 40 µM (Curvularia lunata [7]): 16 mm
- MIC (Aspergillus flavus [8]): inactive
- zone of inhibition at 80 µM (Curvularia lunata [9]): 19 mm
- inhibition zone (IZ) (Aspergillus flavus [10]): inactive
- MIC (Aspergillus niger [11]): inactive
- inhibition zone (IZ) (Aspergillus niger [12]): inactive
- MIC (Escherichia coli [13]): > 80 µM
- zone of inhibition at 20 µM (Escherichia coli [14]): 8 mm
- zone of inhibition at 40 µM (Escherichia coli [15]): 9 mm
- zone of inhibition at 80 µM (Escherichia coli [16]): 11 mm
- MIC (Pseudomonas aeruginosa [17]): > 80 µM
- diameter of the inhibition zone (DIZ) (Pseudomonas aeruginosa [18]): inactive
- MIC (Salmonella typhi [19]): > 80 µM
- diameter of the inhibition zone (DIZ) (Salmonella typhi [20]): inactive
- diameter of the inhibition zone (DIZ) (Salmonella typhi [21]): inactive
- zone of inhibition at 80 µM (Salmonella typhi [22]): 10 mm
- MIC (Bacillus cereus [23]): > 80 µM
- diameter of the inhibition zone (DIZ) (Bacillus cereus [24]): inactive
- diameter of the inhibition zone (DIZ) (Bacillus cereus [25]): inactive
- zone of inhibition at 80 µM (Bacillus cereus [26]): 9 mm
- MIC (Staphylococcus aureus [27]): > 80 µM
- diameter of the inhibition zone (DIZ) (Staphylococcus aureus [28]): inactive
- zone of inhibition at 40 µM (Staphylococcus aureus [29]): 7 mm
- zone of inhibition at 80 µM (Staphylococcus aureus [30]): 9 mm
